This is an account of results in ChEMBL document CHEMBL4017468, “Synthesis and biological evaluation of pyrimidine derivatives with diverse azabicyclic ether/amine as novel GPR119 agonist” (Bioorg Med Chem Lett, 2017).

For test [1], the target named is T1, Glucose-dependent insulinotropic receptor (Homo sapiens, UniProt Q8TDV5).
T1 sequence (Q8TDV5 whole entry): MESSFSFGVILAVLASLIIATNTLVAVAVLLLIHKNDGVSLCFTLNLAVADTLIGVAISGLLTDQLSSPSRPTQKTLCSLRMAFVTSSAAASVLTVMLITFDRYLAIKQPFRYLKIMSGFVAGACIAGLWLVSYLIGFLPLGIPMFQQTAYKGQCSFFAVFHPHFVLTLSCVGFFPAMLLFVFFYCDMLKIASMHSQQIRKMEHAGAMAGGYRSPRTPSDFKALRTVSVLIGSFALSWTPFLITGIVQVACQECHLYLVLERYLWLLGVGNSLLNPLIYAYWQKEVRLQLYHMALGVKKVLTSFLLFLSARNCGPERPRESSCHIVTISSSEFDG
The test can be described thus: Agonist activity at human GPR119 expressed in HEK293 cells assessed as increase in cAMP stimulation measured after 60 mins by TR-FRET assay. The class given is functional, cell-based. The procedure, abridged:
(§1)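 HEK293 cells seeded at 4×10^3 cells/well, grown 24 h, then transiently transfected with a GPR119 expression plasmid using Lipofectamine/Plus. After 24 h, compounds were added in KRBH buffer with 0.1% BSA and 500 μM IBMX for 60 min at 37 °C. Cells were lysed 10 min at room temperature (50 mM phosphate, 1 M KF, 1.25% Triton X-100, pH 7.0). cAMP was read by HTRF. EC50 was taken as the concentration giving 50% of OEA-stimulated cAMP, and %max as the response relative to maximal OEA effect.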
A general note: Time-resolved FRET reads energy transfer from a long-lived donor to a nearby acceptor.

In test [2] the target is T2, Glucose-dependent insulinotropic receptor (Homo sapiens) (UniProt Q8TDV5).
T2 sequence (whole entry): T1 sequence (Q8TDV5 whole entry)
As to the kind of experiment: Agonist activity at human GPR119 expressed in HEK293 cells assessed as increase in cAMP stimulation measured after 60 mins by TR-FRET assay relative to oleoylethanolamide. It is filed as functional, cell-based. The procedure, abridged: as §1

pEC50: −log10 of the molar value.

Consider `CC(C)(C)OC(=O)N1CC2CC1CC2Oc1ncnc(Nc2ccc(S(C)(=O)=O)cc2F)c1[N+](=O)[O-]` (stereo unspecified), for which the pEC50 in test [1] is 8.25. Further, in test [2], the %max stood at 86.7%. For `CC(C)(C)OC(=O)N1CC2CCC1CC2Oc1ncnc(Nc2ccc(S(C)(=O)=O)cc2F)c1[N+](=O)[O-]` (stereo unspecified) the same measures were less than 5.00 and 32.9%. As for `CC(C)(C)OC(=O)N1CC2CC1CC2Oc1ncnc(Nc2ccc(S(C)(=O)=O)cc2)c1[N+](=O)[O-]` (stereo unspecified), the pEC50 in test [1] is 6.96. Moreover, the %max in test [2] turned out to be 101%. As to `CC(C)(C)OC(=O)N1CC2CC(Oc3ncnc(Nc4ccc(S(C)(=O)=O)cc4)c3[N+](=O)[O-])C1C2` (stereo unspecified), the pEC50 in test [1] is 6.50. In addition, the %max in test [2] turned out to be 58.4%. The corresponding values for `CC(C)(C)OC(=O)N1CC2CC(Oc3ncnc(Nc4ccc(S(C)(=O)=O)cc4F)c3[N+](=O)[O-])C1C2` (stereo unspecified) are 7.11 and 52.6%. For `CCCCCCCC/C=C\CCCCCCCC(=O)NCCO`, in test [2], the %max turned out to be 100%. For `CC(C)(C)OC(=O)N1C[C@@H]2CC[C@@H]1C[C@@H]2Oc1ncnc(Nc2ccc(S(C)(=O)=O)cc2F)c1[N+](=O)[O-]` (relative stereo), the pEC50 in test [1] is 8.92. Also, the %max in test [2] stood at 112%. `CC(C)(C)OC(=O)N1CC2CC(Nc3ncnc(Nc4ccc(S(C)(=O)=O)cc4F)c3[N+](=O)[O-])C1C2` (stereo in doubt; 27e) [listing 1 of 2 here]: the pEC50 in test [1] was 7.28. Regarding `CC(C)(C)OC(=O)N1CC2CC(Nc3ncnc(Nc4ccc(S(C)(=O)=O)cc4F)c3[N+](=O)[O-])C1C2` (stereo in doubt; 27e) [listing 2 of 2 here], the %max in test [2] is 76.7%. As to `CC(C)(C)OC(=O)N1CC2CC(Nc3ncnc(Nc4ccc(S(C)(=O)=O)cc4)c3[N+](=O)[O-])C1C2` (stereo in doubt; 27f) [listing 1 of 2 here], in test [1], the pEC50 is less than 6.00. Turning to `CC(C)(C)OC(=O)N1CC2CC(Nc3ncnc(Nc4ccc(S(C)(=O)=O)cc4)c3[N+](=O)[O-])C1C2` (stereo in doubt; 27f) [listing 2 of 2 here], the %max in test [2] was 38.9%. `CC(C)(C)OC(=O)N1CC2CC(Nc3ncnc(Nc4ccc(S(C)(=O)=O)cc4F)c3[N+](=O)[O-])C1C2` (stereo in doubt; 27g) [listing 1 of 2 here]: the pEC50 in test [1] is 6.63. In the case of `CC(C)(C)OC(=O)N1CC2CC(Nc3ncnc(Nc4ccc(S(C)(=O)=O)cc4F)c3[N+](=O)[O-])C1C2` (stereo in doubt; 27g) [listing 2 of 2 here], the %max in test [2] was 63.4%.

Take `CC(C)(C)OC(=O)N1CC2CC(Nc3ncnc(Nc4ccc(S(C)(=O)=O)cc4)c3[N+](=O)[O-])C1C2` (stereo in doubt; 27h) [listing 1 of 2 here]: the pEC50 in test [1] is less than 5.00. Take `CC(C)(C)OC(=O)N1CC2CC(Nc3ncnc(Nc4ccc(S(C)(=O)=O)cc4)c3[N+](=O)[O-])C1C2` (stereo in doubt; 27h) [listing 2 of 2 here]: in test [2], the %max came to 21.6%. Regarding `CC(C)(C)OC(=O)N1CC2CC1CC2Nc1ncnc(Nc2ccc(S(C)(=O)=O)cc2F)c1[N+](=O)[O-]` (stereo in doubt; 27i) [listing 1 of 2 here], the pEC50 in test [1] was 8.31. Regarding `CC(C)(C)OC(=O)N1CC2CC1CC2Nc1ncnc(Nc2ccc(S(C)(=O)=O)cc2F)c1[N+](=O)[O-]` (stereo in doubt; 27i) [listing 2 of 2 here], the %max in test [2] was 97%. `CC(C)(C)OC(=O)N1CC2CC1CC2Nc1ncnc(Nc2ccc(S(C)(=O)=O)cc2)c1[N+](=O)[O-]` (stereo in doubt; 27j) [listing 1 of 2 here]: the pEC50 in test [1] was 7.32.

For `CC(C)(C)OC(=O)N1CC2CC1CC2Nc1ncnc(Nc2ccc(S(C)(=O)=O)cc2)c1[N+](=O)[O-]` (stereo in doubt; 27j) [listing 2 of 2 here], in test [2], the %max came out at 94.3%. As to `CC(C)(C)OC(=O)N1CC2CC1CC2Nc1ncnc(Nc2ccc(S(C)(=O)=O)cc2F)c1[N+](=O)[O-]` (stereo in doubt; 27k) [listing 1 of 2 here], the pEC50 in test [1] was less than 5.00. As to `CC(C)(C)OC(=O)N1CC2CC1CC2Nc1ncnc(Nc2ccc(S(C)(=O)=O)cc2F)c1[N+](=O)[O-]` (stereo in doubt; 27k) [listing 2 of 2 here], the %max in test [2] came out at 34.8%. Turning to `CC(C)(C)OC(=O)N1CC2CC1CC2Nc1ncnc(Nc2ccc(S(C)(=O)=O)cc2)c1[N+](=O)[O-]` (stereo in doubt; 27l) [listing 1 of 2 here], the pEC50 in test [1] was less than 5.00. As to `CC(C)(C)OC(=O)N1CC2CC1CC2Nc1ncnc(Nc2ccc(S(C)(=O)=O)cc2)c1[N+](=O)[O-]` (stereo in doubt; 27l) [listing 2 of 2 here], the %max in test [2] amounted to 25.1%. Regarding `CC(C)(C)OC(=O)N1CC2CCC1CC2Oc1ncnc(Nc2ccc(S(C)(=O)=O)cc2)c1[N+](=O)[O-]` (stereo in doubt; 27n) [listing 1 of 2 here], the negative-log EC50 (pEC50) in test [1] is 8.51. Take `CC(C)(C)OC(=O)N1CC2CCC1CC2Oc1ncnc(Nc2ccc(S(C)(=O)=O)cc2)c1[N+](=O)[O-]` (stereo in doubt; 27n) [listing 2 of 2 here]: the %max in test [2] was 71.9%.

Regarding `CC(C)(C)OC(=O)N1CC2CCC1CC2Oc1ncnc(Nc2ccc(S(C)(=O)=O)cc2)c1[N+](=O)[O-]` (stereo in doubt; 27p) [listing 1 of 2 here], the pEC50 in test [1] is less than 5.00.

With `CC(C)(C)OC(=O)N1CC2CCC1CC2Oc1ncnc(Nc2ccc(S(C)(=O)=O)cc2)c1[N+](=O)[O-]` (stereo in doubt; 27p) [listing 2 of 2 here], the %max in test [2] was found to be 44.7%. As to `CC(C)(C)OC(=O)N1CC2CCC1CC2Nc1ncnc(Nc2ccc(S(C)(=O)=O)cc2F)c1[N+](=O)[O-]` (stereo in doubt; 27q) [listing 1 of 2 here], in test [1], the pEC50 was 8.74. Regarding `CC(C)(C)OC(=O)N1CC2CCC1CC2Nc1ncnc(Nc2ccc(S(C)(=O)=O)cc2F)c1[N+](=O)[O-]` (stereo in doubt; 27q) [listing 2 of 2 here], the %max in test [2] worked out at 104%. For the molecule `CC(C)(C)OC(=O)N1CC2CCC1CC2Nc1ncnc(Nc2ccc(S(C)(=O)=O)cc2)c1[N+](=O)[O-]` (stereo in doubt; 27r) [listing 1 of 2 here], in test [1], the pEC50 was 8.25. Regarding `CC(C)(C)OC(=O)N1CC2CCC1CC2Nc1ncnc(Nc2ccc(S(C)(=O)=O)cc2)c1[N+](=O)[O-]` (stereo in doubt; 27r) [listing 2 of 2 here], in test [2], the %max amounted to 78.9%. On to `CC(C)(C)OC(=O)N1CC2CCC1CC2Nc1ncnc(Nc2ccc(S(C)(=O)=O)cc2F)c1[N+](=O)[O-]` (stereo in doubt; 27s) [listing 1 of 2 here], for which the pEC50 in test [1] is 8.28. In the case of `CC(C)(C)OC(=O)N1CC2CCC1CC2Nc1ncnc(Nc2ccc(S(C)(=O)=O)cc2F)c1[N+](=O)[O-]` (stereo in doubt; 27s) [listing 2 of 2 here], in test [2], the %max stood at 63.2%. On to `CC(C)(C)OC(=O)N1CC2CCC1CC2Nc1ncnc(Nc2ccc(S(C)(=O)=O)cc2)c1[N+](=O)[O-]` (stereo in doubt; 27t) [listing 1 of 2 here], for which the pEC50 in test [1] is 8.19. Take `CC(C)(C)OC(=O)N1CC2CCC1CC2Nc1ncnc(Nc2ccc(S(C)(=O)=O)cc2)c1[N+](=O)[O-]` (stereo in doubt; 27t) [listing 2 of 2 here]: in test [2], the %max is 58.1%.

Broadly, the pEC50 is the negative decadic logarithm of the EC50, by convention in mol/L.
